The target in data set [1] is T1, Melanin-concentrating hormone receptor 1 (Homo sapiens, UniProt Q99705). Nature of the data set: Displacement of [125I]MCH from human MCH1 receptor. An outline of the steps:
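Competition binding on membranes from CHO cells expressing human MCH1R, with [125I]-MCH as radioligand displaced by test compounds; IC50 reported as the mean of 2 experiments.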
On the technique in general: In a radioligand displacement assay an active substance lowers the binding of a labelled ligand.

Data set [2] deals with T1, Melanin-concentrating hormone receptor 1. In words: Antagonist activity at human MCH1 receptor expressed in CHO cells assessed as inhibition of MCH-induced intracellular calcium level by FLIPR assay. Format: functional, cell-based. On the technique in general: Calcium flux is commonly read through the fluorescence of an indicator in the cells.
Data set [3] is described as follows: Plasma concentration in Sprague-Dawley rat at 10 mg/kg, po after 2 hrs. Format: ADME, organism-based. More on the design: dose 10 mg/kg, route oral. An outline of the steps:
(§1)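 Single oral dose of 10 mg/kg given to SD rats. Plasma (µM) and brain (nmol/g) levels were measured 2 h after dosing. Values are means of 3 experiments.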

The test system of data set [4] is Brain. Nature of the data set: Drug level in Sprague-Dawley rat brain at 10 mg/kg, po after 2 hrs. Type of data set: ADME, organism-based. Also noted: dose 10 mg/kg, route oral. The note with it: in vivo. An outline of the steps:
as §1

The IC50 is the concentration at which inhibition is half-maximal.

T1 sequence (Q99705 whole entry): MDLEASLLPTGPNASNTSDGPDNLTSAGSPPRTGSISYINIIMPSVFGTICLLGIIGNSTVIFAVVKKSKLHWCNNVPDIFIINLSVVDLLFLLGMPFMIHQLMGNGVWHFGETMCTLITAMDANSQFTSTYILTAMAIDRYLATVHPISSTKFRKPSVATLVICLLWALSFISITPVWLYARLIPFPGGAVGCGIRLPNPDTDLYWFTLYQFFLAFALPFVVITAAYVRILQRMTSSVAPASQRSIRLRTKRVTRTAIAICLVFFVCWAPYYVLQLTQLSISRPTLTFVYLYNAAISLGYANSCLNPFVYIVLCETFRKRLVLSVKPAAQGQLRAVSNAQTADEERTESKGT

As to `CC(C)(C)c1cn2cc(NC(=O)c3ccc(-c4ccc(C(F)(F)F)cc4)cc3)ccc2n1`, the IC50 in data set [1] amounted to 7.1 nM.
On the same count and under the same terms, next, `Cc1c(C2CC2)nc2ccc(NC(=O)c3ccc(-c4cnc(C(F)(F)F)nc4)cc3)cn12`: 160 nM; `CCc1c(C2CC2)nc2ccc(NC(=O)c3ccc(-c4ccc(C(F)(F)F)cc4)cc3)cn12`: 20 nM.
Same read-out and setting: then `CC(=O)N(C)Cc1cn2cc(NC(=O)c3ccc(-c4ccc(C(F)(F)F)cc4)cc3)ccc2n1`, with 35 nM.
Turning to `Cc1c(C2CC2)nc2ccc(NC(=O)c3ccc(-c4ccc(F)nc4)cc3)cn12`, the IC50 in data set [2] worked out at 20 nM; in data set [1], 4.4 nM. Besides, the concentration at 2 h in data set [3] worked out at 5 µM. The Drug uptake in data set [4] amounted to 2.5 nmol/g.
Regarding `Cc1c(C2CC2)nc2ccc(NC(=O)c3ccc(-c4ccccn4)cc3)cn12`, the IC50 in data set [2] stood at 26 nM.
Turning to `CC(O)c1c(C2CC2)nc2ccc(NC(=O)c3ccc(-c4ccc(C(F)(F)F)cc4)cc3)cn12` (stereo not given), the IC50 in data set [1] came out at 330 nM.
The same measure, in the same setting: next, `CCCc1cn2cc(NC(=O)c3ccc(-c4ccc(C(F)(F)F)cc4)cc3)ccc2n1`: 11 nM.
In data set [1], `CC(O)c1cn2cc(NC(=O)c3ccc(-c4ccc(C(F)(F)F)cc4)cc3)ccc2n1` (stereo not given) displayed an IC50 of 30 nM.
Compound `O=C(Nc1ccc2nc(C3CC3)cn2c1)c1ccc(-c2ccc(C(F)(F)F)cn2)cc1` came in with a concentration for half-maximal inhibition (IC50) in data set [1] of 8.2 nM.
Same read-out and setting: next, `O=C(Nc1ccc2nc(C3CC3)cn2c1)c1ccc(-c2ccccn2)cc1`: 140 nM; `CC(C)c1cn2cc(NC(=O)c3ccc(-c4ccc(C(F)(F)F)cc4)cc3)ccc2n1`: 5.4 nM; `O=C(Nc1ccc2nc(C3CC3)cn2c1)c1ccc(-c2ccc(C(F)(F)F)cc2)cc1`: 5.6 nM.
Still for that read-out and setting: next, `Cc1cn2cc(NC(=O)c3ccc(-c4ccc(C(F)(F)F)cc4)cc3)ccc2n1`: 4.6 nM.
As for `Cc1c(C2CC2)nc2ccc(NC(=O)c3ccc(-c4ccc(F)nc4)nc3)cn12`, the IC50 in data set [2] is 217 nM; in data set [1] it was 61 nM.
On the same counts, the results for `Cc1c(C2CC2)nc2ccc(NC(=O)c3ncc(-c4ccc(F)cc4)cn3)cn12` are 29 nM and 6.8 nM.
For the compound `Cc1c(C2CC2)nc2ccc(NC(=O)c3ccc(-c4ccc(F)cn4)cc3)cn12`, the values for the half-inhibitory concentration (IC50) in data set [2] and in data set [1] were 90 nM and 5.4 nM, respectively.
For `Cc1c(C2CC2)nc2ccc(NC(=O)c3ccc(-c4ccc(F)nc4)cn3)cn12`, the IC50 stood at 121 nM in data set [2] and 44 nM in data set [1].
As to `CC(C)(O)c1cn2cc(NC(=O)c3ccc(-c4ccc(C(F)(F)F)cc4)cc3)ccc2n1`, in data set [1], the IC50 came out at 17 nM.
In the case of `Cc1c(C2CC2)nc2ccc(NC(=O)c3ccc(-c4ccc(F)cc4)cn3)cn12`, the IC50 in data set [2] stood at 59 nM.
The compound `O=C(Nc1ccc2nccn2c1)c1ccc(-c2ccc(C(F)(F)F)cc2)cc1` returned an IC50 in data set [1] of 300 nM.
Same read-out and setting: then `CC(=O)c1c(C2CC2)nc2ccc(NC(=O)c3ccc(-c4ccc(C(F)(F)F)cc4)cc3)cn12`, with 320 nM.
With `Cc1c(C2CC2)nc2ccc(NC(=O)c3ccc(-c4ccc(C(F)(F)F)cn4)cc3)cn12`, the results for the IC50 in data set [2] and in data set [1] were 1000 nM and 3.5 nM, respectively. Further, the concentration at 2 h in data set [3] was found to be 1.4 µM. In data set [4], this compound had a Drug uptake of 1.6 nmol/g.
As for `O=C(Nc1ccc2nc(C3CC3)c(C3CC3)n2c1)c1ccc(-c2ccc(C(F)(F)F)cc2)cc1`, the IC50 in data set [1] is 260 nM.
Compound `O=C(Nc1ccc2nc(C3CC3)c(CO)n2c1)c1ccc(-c2ccc(C(F)(F)F)cc2)cc1` yielded an IC50 in data set [1] of 11 nM.
`Cc1c(C2CC2)nc2ccc(NC(=O)c3ccc(-c4ccc(F)cc4)nc3)cn12`: the IC50 in data set [2] was determined as 94 nM; in data set [1] it was 4 nM.
Turning to `CCOC(=O)c1cn2cc(NC(=O)c3ccc(-c4ccc(C(F)(F)F)cc4)cc3)ccc2n1`, the IC50 in data set [1] was above 1000 nM.
Take `COc1ccc(-c2ccc(C(=O)Nc3ccc4nc(C5CC5)c(C)n4c3)cc2)nc1`: the IC50 was found to be 122 nM in data set [2] and 6 nM in data set [1].
Compound `O=C(Nc1ccc2nc(CO)cn2c1)c1ccc(-c2ccc(C(F)(F)F)cc2)cc1` returned an IC50 in data set [1] of 130 nM.
For the compound `Cc1c(C2CC2)nc2ccc(NC(=O)c3ncc(-c4ccc(F)nc4)cn3)cn12`, the values for the IC50 in data set [2] and in data set [1] were 164 nM and 102 nM, respectively.
`Cc1c(C2CC2)nc2ccc(NC(=O)c3ccc(-c4ccc(C(F)(F)F)cc4)cc3)cn12` yielded an IC50 in data set [1] of 4.8 nM.
With `Cc1ccc(-c2ccc(C(=O)Nc3ccc4nc(C5CC5)c(C)n4c3)cc2)nc1`, the IC50 came to 85 nM in data set [2] and 4.8 nM in data set [1].
On the same counts, the results for `Cc1c(C2CC2)nc2ccc(NC(=O)c3ccc(-c4ccc(S(C)(=O)=O)cn4)cc3)cn12` are 94 nM and 48 nM.
In data set [1], `CN(C)Cc1cn2cc(NC(=O)c3ccc(-c4ccc(C(F)(F)F)cc4)cc3)ccc2n1` gave an IC50 of 83 nM.
For the compound `Cc1c(C2CC2)nc2ccc(NC(=O)c3cnc(-c4ccc(F)cc4)cn3)cn12`, the figures for the IC50 in data set [2] and in data set [1] were 70 nM and 2.5 nM, respectively.
Turning to `Cc1c(C2CC2)nc2ccc(NC(=O)c3ccc(-c4ccc(Cl)cn4)cc3)cn12`, the IC50 amounted to 100 nM in data set [2] and 2.2 nM in data set [1].
On the same counts, the results for `Cc1c(C2CC2)nc2ccc(NC(=O)c3ccc(-c4ccc(C(F)(F)F)nc4)cc3)cn12` are 109 nM and 4 nM.

(Values after ChEMBL document CHEMBL1153478, “Discovery of imidazo[1,2-a]pyridines as potent MCH1R antagonists” (Bioorg Med Chem Lett, 2009).)
